Experimental data reported in ChEMBL document CHEMBL3244414, “Structure-activity relationships among the O-acyl derivatives of leucomycin. Correlation of minimal inhibitory concentrations with binding to Escherichia coli ribosomes” (J Med Chem, 1977).
In brackets after ≈: the same amount, converted by molar mass.

Columns and labels:
[1] = tested on: Klebsiella pneumoniae; test: Antimicrobial activity against Klebsiella pneumoniae ATCC 10031 by agar dilution method; type: functional
Procedure, shortened: (§1)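 Read-out is the minimal inhibitory concentration, found by agar dilution against the named strain.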

[2] = target: Bacterial 70S ribosome; test: (§2) Displacement of [14C]erythromycin from Escherichia coli ribosomes after 30 mins by scintillation spectrometer analysis
Procedure, shortened: (§3)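 NH4Cl-washed E. coli ribosomes with [14C]erythromycin A and varied competitor concentrations in 0.01 M Tris-HCl pH 7.2, 0.1 M KCl, 0.004 M MgCl2, 0.01 M NH4Cl. Incubated 30 min at 24 °C, stopped by dilution in cold Tris/KCl/MgCl2 buffer, membrane-filtered, washed three times, dried, scintillation counted. Reports the concentration giving 50% inhibition of binding.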

[3] = target: Bacterial 70S ribosome (Bacteria) (UniProt P0A7V0+P60723+P0AG67+P0A7R5+P0A7R9+P0A7S3+P0A7S9+P0AG59+P0ADZ4+P0A7T3+P0AG63+P0A7T7+P0A7U3+P0A7U7+P68679+P0A7V3+P0A7V8+P0A7W1+P02358+P02359+P0A7W7+P0A7X3+P0A7J3+P0A7J7+P0AA10+P0ADY3+P02413+P0ADY7+P0AG44+P0C018+P0A7K6+P0A7L0+P0A7L3+P0AG48+P61175+P0ADZ0+P60624+P68919+P0A7L8+P0A7M2+P0A7M6+P60422+P0AG51+P0A7N1+P0A7M9+P0A7N4+P0A7N9+P0A7P5+P0A7Q1+Q2EEQ2+P0A7Q6+P60438+P62399+P0AG55+P0A7K2); test: as §2; procedure, shortened: as §3
[4] = tested on: Staphylococcus aureus; test: Antimicrobial activity against Staphylococcus aureus ATCC 6538P by agar dilution method; type: functional; procedure, shortened: as §1
[5] = tested on: Bacillus spizizenii; test: Antimicrobial activity against Bacillus subtilis ATCC 6633 by agar dilution method; type: functional; procedure, shortened: as §1
[6] = Klebsiella pneumoniae, ATCC 10031, read-out: MIC
[7] = Staphylococcus aureus, ATCC 6538P, read-out: MIC
[8] = Bacillus spizizenii, ATCC 6633, read-out: MIC

Row | SMILES | MIC [1, 6] | IC50 [2] | pK50 [3] | MIC [4, 7] | MIC [5, 8] | MIC [1] | MIC [4] | MIC [5]
1 | CCCC(=O)O[C@H]1[C@H](C)O[C@@H](O[C@H]2[C@H](N(C)C)[C@@H](O)[C@H](O[C@H]3[C@@H](CC=O)C[C@@H](C)[C@@H](O)/C=C/C=C/C[C@@H](C)OC(=O)C[C@@H](OC(C)=O)[C@@H]3OC)O[C@@H]2C)C[C@@]1(C)O | 50 µg/mL (≈ 61.4 µM) | 1200 nM | 5.9 | 0.8 µg/mL (≈ 0.983 µM) | 1.6 µg/mL (≈ 1.97 µM) |  |  | 
2 | CO[C@@H]1[C@@H](O[C@@H]2O[C@H](C)[C@@H](O[C@H]3C[C@@](C)(O)[C@@H](OC(=O)CC(C)C)[C@H](C)O3)[C@H](N(C)C)[C@H]2O)[C@@H](CC=O)C[C@@H](C)[C@@H](OC(=O)C(C)C)/C=C/C=C/C[C@@H](C)OC(=O)C[C@H]1OC(C)=O | 100 µg/mL (≈ 111 µM) | 2000 nM | 5.7 | 3.1 µg/mL (≈ 3.45 µM) | 0.8 µg/mL (≈ 0.891 µM) |  |  | 
3 | CCCC(=O)O[C@H]1[C@H](C)O[C@@H](O[C@H]2[C@H](N(C)C)[C@@H](OC(=O)CCC(=O)O)[C@H](O[C@H]3[C@@H](CC=O)C[C@@H](C)[C@@H](O)/C=C/C=C/C[C@@H](C)OC(=O)C[C@@H](O)[C@@H]3OC)O[C@@H]2C)C[C@@]1(C)O | 100 µg/mL (≈ 115 µM) | 1900 nM | 5.7 | 1.6 µg/mL (≈ 1.83 µM) | 0.8 µg/mL (≈ 0.917 µM) |  |  | 
4 | CCCC(=O)O[C@H]1[C@H](C)O[C@@H](O[C@H]2[C@H](N(C)C)[C@@H](O)[C@H](O[C@H]3[C@@H](CC=O)C[C@@H](C)[C@@H](OC(=O)CC)/C=C/C=C/C[C@@H](C)OC(=O)C[C@@H](O)[C@@H]3OC)O[C@@H]2C)C[C@@]1(C)O | 50 µg/mL (≈ 60.4 µM) | 1700 nM | 5.8 | 1.6 µg/mL (≈ 1.93 µM) | 0.8 µg/mL (≈ 0.966 µM) |  |  | 
5 | CCCC(=O)O[C@H]1[C@H](C)O[C@@H](O[C@H]2[C@H](N(C)C)[C@@H](OC(C)=O)[C@H](O[C@H]3[C@@H](CC=O)C[C@@H](C)[C@@H](O)/C=C/C=C/C[C@@H](C)OC(=O)C[C@@H](OC(C)=O)[C@@H]3OC)O[C@@H]2C)C[C@@]1(C)O | 100 µg/mL (≈ 117 µM) | 20900 nM | 4.7 | 0.8 µg/mL (≈ 0.935 µM) | 0.8 µg/mL (≈ 0.935 µM) |  |  | 
6 | CCCC(=O)O[C@H]1[C@H](C)O[C@@H](O[C@H]2[C@H](N(C)C)[C@@H](OC(C)=O)[C@H](O[C@H]3[C@@H](CC=O)C[C@@H](C)[C@@H](O)/C=C/C=C/C[C@@H](C)OC(=O)C[C@@H](O)[C@@H]3OC)O[C@@H]2C)C[C@@]1(C)O | 12.5 µg/mL (≈ 15.4 µM) | 14800 nM | 4.8 | 1.6 µg/mL (≈ 1.97 µM) | 0.8 µg/mL (≈ 0.983 µM) |  |  | 
7 | CO[C@@H]1[C@@H](O[C@@H]2O[C@H](C)[C@@H](O[C@H]3C[C@@](C)(O)[C@@H](OC(=O)CC(C)C)[C@H](C)O3)[C@H](N(C)C)[C@H]2O)[C@@H](CC=O)C[C@@H](C)[C@@H](O)/C=C/C=C/C[C@@H](C)OC(=O)C[C@H]1O (stereo in doubt; 2) [KITASAMYCIN] |  | 1000 nM | 6 |  |  | 25 µg/mL (≈ 31.8 µM) | 1.6 µg/mL (≈ 2.04 µM) | 0.4 µg/mL (≈ 0.509 µM)
8 | CCCC(=O)O[C@H]1[C@H](C)O[C@@H](O[C@H]2[C@H](N(C)C)[C@@H](OC(=O)CC)[C@H](O[C@H]3[C@@H](CC=O)C[C@@H](C)[C@@H](O)/C=C/C=C/C[C@@H](C)OC(=O)C[C@@H](O)[C@@H]3OC)O[C@@H]2C)C[C@@]1(C)O | 12.5 µg/mL (≈ 15.1 µM) | 13800 nM | 4.9 | 0.8 µg/mL (≈ 0.966 µM) | 1.6 µg/mL (≈ 1.93 µM) |  |  | 
9 | CO[C@@H]1[C@@H](O[C@@H]2O[C@H](C)[C@@H](O[C@H]3C[C@@](C)(O)[C@@H](OC(=O)CC(C)C)[C@H](C)O3)[C@H](N(C)C)[C@H]2OC(C)=O)[C@@H](CC=O)C[C@@H](C)[C@@H](O)/C=C/C=C/C[C@@H](C)OC(=O)C[C@H]1OC(C)=O | 25 µg/mL (≈ 28.7 µM) | 33900 nM | 4.5 | 1.6 µg/mL (≈ 1.84 µM) | 0.8 µg/mL (≈ 0.919 µM) |  |  | 
10 | CC[C@H]1OC(=O)[C@H](C)[C@@H](O[C@H]2C[C@@](C)(OC)[C@@H](O)[C@H](C)O2)[C@H](C)[C@@H](O[C@@H]2O[C@H](C)C[C@H](N(C)C)[C@H]2O)[C@](C)(O)C[C@@H](C)C(=O)[C@H](C)[C@@H](O)[C@]1(C)O [ERYTHROMYCIN] | 6.3 µg/mL (≈ 8.58 µM) | 750 nM | 6.1 | 0.4 µg/mL (≈ 0.545 µM) | 0.2 µg/mL (≈ 0.273 µM) |  |  | 
11 | CCC(=O)O[C@H]1[C@H](O[C@H]2[C@@H](CC=O)C[C@@H](C)[C@@H](OC(=O)CC)/C=C/C=C/C[C@@H](C)OC(=O)C[C@@H](OC(C)=O)[C@@H]2OC)O[C@H](C)[C@@H](O[C@H]2C[C@@](C)(O)[C@@H](OC(=O)CC(C)C)[C@H](C)O2)[C@@H]1N(C)C | 100 µg/mL (≈ 106 µM) | > 100000 nM |  | 6.3 µg/mL (≈ 6.7 µM) | 6.3 µg/mL (≈ 6.7 µM) |  |  | 
